Data published in ChEMBL document CHEMBL1777751, “Virtual screening and further development of novel ALK inhibitors” (Bioorg Med Chem, 2011).

How the values were obtained:
[1] = target: T1, ALK tyrosine kinase receptor (Homo sapiens, UniProt Q9UM73); experiment: Inhibition of ALK using FL-Peptide 13, 5-FAM-KKSRGDYMTMQIG-CONH2 substrate at 10 uM after 60 mins by mobility shift assay
Summary of the method: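 Recombinant ALK at 42 ng/mL, with 1.5 µM fluorescent peptide substrate and ATP. Buffer: 50 mM Hepes pH 7.4, 10 mM MgCl2, 1 mM DTT, 1% protease and 1% phosphatase inhibitor cocktails, 0.01% Brij-35. Compound was added in 5% DMSO. Incubated 60 min at room temperature, then read by mobility shift.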
Target sequence in this assay (Q9UM73 19-1620 limits assumed): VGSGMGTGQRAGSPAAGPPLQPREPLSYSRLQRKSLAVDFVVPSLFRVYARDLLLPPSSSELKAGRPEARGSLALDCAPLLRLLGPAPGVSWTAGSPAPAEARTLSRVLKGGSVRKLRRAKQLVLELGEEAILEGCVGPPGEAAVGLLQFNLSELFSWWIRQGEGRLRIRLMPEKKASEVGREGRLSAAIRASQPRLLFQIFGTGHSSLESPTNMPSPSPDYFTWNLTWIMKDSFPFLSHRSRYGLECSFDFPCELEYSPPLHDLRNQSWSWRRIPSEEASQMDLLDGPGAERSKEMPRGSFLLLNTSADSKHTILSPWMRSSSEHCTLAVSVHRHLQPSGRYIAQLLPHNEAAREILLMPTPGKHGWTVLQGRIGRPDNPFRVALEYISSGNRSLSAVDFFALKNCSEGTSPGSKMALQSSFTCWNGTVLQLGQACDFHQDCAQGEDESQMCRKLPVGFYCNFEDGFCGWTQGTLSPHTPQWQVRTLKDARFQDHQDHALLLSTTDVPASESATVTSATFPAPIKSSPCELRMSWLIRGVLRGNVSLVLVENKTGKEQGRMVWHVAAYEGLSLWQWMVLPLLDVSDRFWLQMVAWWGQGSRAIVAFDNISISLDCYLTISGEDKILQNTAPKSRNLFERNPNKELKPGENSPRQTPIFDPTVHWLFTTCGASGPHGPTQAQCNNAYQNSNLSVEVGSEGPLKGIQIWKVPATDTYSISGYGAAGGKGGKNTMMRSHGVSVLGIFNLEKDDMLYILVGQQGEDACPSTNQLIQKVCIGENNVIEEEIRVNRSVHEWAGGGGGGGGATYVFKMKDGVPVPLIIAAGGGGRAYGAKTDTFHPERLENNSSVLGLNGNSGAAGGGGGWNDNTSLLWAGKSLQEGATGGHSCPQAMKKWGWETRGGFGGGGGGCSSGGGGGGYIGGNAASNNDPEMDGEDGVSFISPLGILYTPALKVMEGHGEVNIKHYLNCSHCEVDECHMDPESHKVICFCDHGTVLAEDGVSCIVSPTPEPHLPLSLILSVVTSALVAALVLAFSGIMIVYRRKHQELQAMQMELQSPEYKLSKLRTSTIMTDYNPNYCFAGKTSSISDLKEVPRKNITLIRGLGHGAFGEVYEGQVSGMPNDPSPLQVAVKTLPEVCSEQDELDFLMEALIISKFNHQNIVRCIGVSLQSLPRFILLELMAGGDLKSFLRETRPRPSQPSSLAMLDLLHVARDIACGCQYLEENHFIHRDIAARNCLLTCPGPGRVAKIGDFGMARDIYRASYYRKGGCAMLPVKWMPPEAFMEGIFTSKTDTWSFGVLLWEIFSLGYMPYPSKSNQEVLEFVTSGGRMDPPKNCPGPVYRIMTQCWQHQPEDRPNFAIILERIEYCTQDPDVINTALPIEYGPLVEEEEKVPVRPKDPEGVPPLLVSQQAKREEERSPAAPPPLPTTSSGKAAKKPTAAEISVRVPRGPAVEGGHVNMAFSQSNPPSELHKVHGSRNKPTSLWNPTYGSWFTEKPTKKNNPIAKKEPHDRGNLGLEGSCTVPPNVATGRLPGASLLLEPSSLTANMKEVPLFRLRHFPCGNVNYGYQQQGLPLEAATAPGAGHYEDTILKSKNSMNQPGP

[2] = target: T1, ALK tyrosine kinase receptor; experiment: Inhibition of ALK using FL-Peptide 13, 5-FAM-KKSRGDYMTMQIG-CONH2 substrate after 60 mins by mobility shift assay
Target sequence in this assay (Q9UM73 whole entry): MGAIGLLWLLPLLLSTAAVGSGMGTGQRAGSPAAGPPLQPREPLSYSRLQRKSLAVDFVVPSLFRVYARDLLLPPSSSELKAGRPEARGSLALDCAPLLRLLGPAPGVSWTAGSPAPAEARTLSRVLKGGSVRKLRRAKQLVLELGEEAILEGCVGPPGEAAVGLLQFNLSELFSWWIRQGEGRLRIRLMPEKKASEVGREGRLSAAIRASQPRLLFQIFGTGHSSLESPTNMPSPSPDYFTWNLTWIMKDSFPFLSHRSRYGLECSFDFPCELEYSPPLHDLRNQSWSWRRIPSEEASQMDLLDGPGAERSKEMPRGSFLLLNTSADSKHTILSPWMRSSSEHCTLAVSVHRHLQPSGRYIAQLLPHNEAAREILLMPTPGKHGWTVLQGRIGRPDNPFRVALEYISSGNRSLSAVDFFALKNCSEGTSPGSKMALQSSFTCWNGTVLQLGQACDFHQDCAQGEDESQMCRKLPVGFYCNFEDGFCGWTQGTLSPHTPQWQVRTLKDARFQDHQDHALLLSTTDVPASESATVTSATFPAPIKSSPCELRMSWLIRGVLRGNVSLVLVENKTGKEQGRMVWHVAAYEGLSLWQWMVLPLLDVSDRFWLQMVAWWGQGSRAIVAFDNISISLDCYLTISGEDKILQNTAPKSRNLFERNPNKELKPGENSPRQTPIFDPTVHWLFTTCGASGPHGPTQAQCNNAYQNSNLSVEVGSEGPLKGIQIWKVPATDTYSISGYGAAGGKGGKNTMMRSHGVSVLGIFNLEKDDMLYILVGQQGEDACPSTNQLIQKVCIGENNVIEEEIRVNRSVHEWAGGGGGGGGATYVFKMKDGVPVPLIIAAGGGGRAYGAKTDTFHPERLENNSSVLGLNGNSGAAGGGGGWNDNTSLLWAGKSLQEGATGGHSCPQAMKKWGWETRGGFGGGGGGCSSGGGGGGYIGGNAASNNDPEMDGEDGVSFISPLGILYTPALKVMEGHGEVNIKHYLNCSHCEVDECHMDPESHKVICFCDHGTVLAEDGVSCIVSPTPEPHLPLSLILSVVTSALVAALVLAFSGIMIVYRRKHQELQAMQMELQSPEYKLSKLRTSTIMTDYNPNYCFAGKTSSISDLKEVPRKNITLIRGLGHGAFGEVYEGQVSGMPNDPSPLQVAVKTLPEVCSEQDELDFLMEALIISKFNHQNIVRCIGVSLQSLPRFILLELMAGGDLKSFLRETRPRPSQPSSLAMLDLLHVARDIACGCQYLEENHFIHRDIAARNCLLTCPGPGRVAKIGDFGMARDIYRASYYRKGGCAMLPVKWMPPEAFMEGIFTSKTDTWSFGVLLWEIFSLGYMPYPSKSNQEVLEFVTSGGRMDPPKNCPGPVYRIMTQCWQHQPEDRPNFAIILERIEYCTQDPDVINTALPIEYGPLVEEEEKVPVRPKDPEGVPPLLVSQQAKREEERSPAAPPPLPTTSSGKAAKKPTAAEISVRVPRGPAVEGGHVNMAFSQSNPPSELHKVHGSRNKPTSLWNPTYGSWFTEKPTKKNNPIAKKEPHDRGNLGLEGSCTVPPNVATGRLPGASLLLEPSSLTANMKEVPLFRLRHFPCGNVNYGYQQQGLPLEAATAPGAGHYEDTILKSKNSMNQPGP

[3] = target: Tyrosine-protein kinase Lck (Homo sapiens) (UniProt P06239); experiment: Inhibition of LCK at 4 uM by mobility shift assay
Summary of the method: (§1)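 Tyrosine kinase panel run by a contract lab. Each enzyme was incubated with 1 mM ATP and 1 µM of its appropriate peptide substrate, and the product was then read by mobility shift.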

[4] = target: T1, ALK tyrosine kinase receptor; experiment: Inhibition of ALK at 4 uM by mobility shift assay; summary of the method: as §1
Target sequence in this assay (Q9UM73 19-1620 limits assumed): as the sequence (Q9UM73 19-1620 limits assumed) above

[5] = target: Tyrosine-protein kinase receptor TYRO3 (Homo sapiens) (UniProt Q06418); experiment: Inhibition of TYRO3 at 4 uM by mobility shift assay; summary of the method: as §1
[6] = target: Angiopoietin-1 receptor (Homo sapiens) (UniProt Q02763); experiment: Inhibition of TIE2 at 4 uM by mobility shift assay; summary of the method: as §1
[7] = target: Tyrosine-protein kinase ITK/TSK (Homo sapiens) (UniProt Q08881); experiment: Inhibition of ITK at 4 uM by mobility shift assay; summary of the method: as §1
[8] = target: Insulin-like growth factor 1 receptor (Homo sapiens) (UniProt P08069); experiment: Inhibition of IGF-1R at 4 uM by mobility shift assay; summary of the method: as §1
[9] = target: T1, ALK tyrosine kinase receptor; experiment: Inhibition of EML4-ALK at 4 uM by mobility shift assay; summary of the method: as §1
Target sequence in this assay (Q9UM73 19-1620 limits assumed): as above

[10] = target: High affinity nerve growth factor receptor (Homo sapiens) (UniProt P04629); experiment: Inhibition of TRKA at 4 uM by mobility shift assay; summary of the method: as §1
[11] = target: Tyrosine-protein kinase CSK (Homo sapiens) (UniProt P41240); experiment: Inhibition of CSK at 4 uM by mobility shift assay; summary of the method: as §1
[12] = target: Tyrosine-protein kinase ABL1 (Homo sapiens) (UniProt P00519); experiment: Inhibition of ABL at 4 uM by mobility shift assay; summary of the method: as §1
[13] = target: Tyrosine-protein kinase SYK (Homo sapiens) (UniProt P43405); experiment: Inhibition of SYK at 4 uM by mobility shift assay; summary of the method: as §1
[14] = target: Platelet-derived growth factor receptor alpha (Homo sapiens) (UniProt P16234); experiment: Inhibition of PDGFRa at 4 uM by mobility shift assay; summary of the method: as §1
[15] = target: Receptor-type tyrosine-protein kinase FLT3 (Homo sapiens) (UniProt P36888); experiment: Inhibition of FLT3 at 4 uM by mobility shift assay; summary of the method: as §1
[16] = target: Hepatocyte growth factor receptor (Homo sapiens) (UniProt P08581); experiment: Inhibition of MET at 4 uM by mobility shift assay; summary of the method: as §1
[17] = target: Tyrosine-protein kinase JAK3 (Homo sapiens) (UniProt P52333); experiment: Inhibition of JAK3 at 4 uM by mobility shift assay; summary of the method: as §1
[18] = target: Fibroblast growth factor receptor 1 (Homo sapiens) (UniProt P11362); experiment: Inhibition of FGFR1 at 4 uM by mobility shift assay; summary of the method: as §1
[19] = target: Vascular endothelial growth factor receptor 2 (Homo sapiens) (UniProt P35968); experiment: Inhibition of KDR at 4 uM by mobility shift assay; summary of the method: as §1
[20] = target: Protein-tyrosine kinase 2-beta (Homo sapiens) (UniProt Q14289); experiment: Inhibition of PYK2 at 4 uM by mobility shift assay; summary of the method: as §1
[21] = target: Epidermal growth factor receptor (Homo sapiens) (UniProt P00533); experiment: Inhibition of EGFR at 4 uM by mobility shift assay; summary of the method: as §1
[22] = Inhibition of NPM1/ALK at 4 uM by mobility shift assay; summary of the method: as §1
[23] = target: Ephrin type-B receptor 4 (Homo sapiens) (UniProt P54760); experiment: Inhibition of EPHB4 at 4 uM by mobility shift assay
[24] = target: Ephrin type-A receptor 2 (Homo sapiens) (UniProt P29317); experiment: Inhibition of EPHA2 at 4 uM by mobility shift assay; summary of the method: as §1
[25] = target: Proto-oncogene tyrosine-protein kinase Src (Homo sapiens) (UniProt P12931); experiment: Inhibition of SRC at 4 uM by mobility shift assay; summary of the method: as §1
[26] = target: Insulin receptor (Homo sapiens) (UniProt P06213); experiment: Inhibition of INSR at 4 uM by mobility shift assay; summary of the method: as §1
Insulin receptor (Homo sapiens), sequence (P06213 28-758 limits assumed): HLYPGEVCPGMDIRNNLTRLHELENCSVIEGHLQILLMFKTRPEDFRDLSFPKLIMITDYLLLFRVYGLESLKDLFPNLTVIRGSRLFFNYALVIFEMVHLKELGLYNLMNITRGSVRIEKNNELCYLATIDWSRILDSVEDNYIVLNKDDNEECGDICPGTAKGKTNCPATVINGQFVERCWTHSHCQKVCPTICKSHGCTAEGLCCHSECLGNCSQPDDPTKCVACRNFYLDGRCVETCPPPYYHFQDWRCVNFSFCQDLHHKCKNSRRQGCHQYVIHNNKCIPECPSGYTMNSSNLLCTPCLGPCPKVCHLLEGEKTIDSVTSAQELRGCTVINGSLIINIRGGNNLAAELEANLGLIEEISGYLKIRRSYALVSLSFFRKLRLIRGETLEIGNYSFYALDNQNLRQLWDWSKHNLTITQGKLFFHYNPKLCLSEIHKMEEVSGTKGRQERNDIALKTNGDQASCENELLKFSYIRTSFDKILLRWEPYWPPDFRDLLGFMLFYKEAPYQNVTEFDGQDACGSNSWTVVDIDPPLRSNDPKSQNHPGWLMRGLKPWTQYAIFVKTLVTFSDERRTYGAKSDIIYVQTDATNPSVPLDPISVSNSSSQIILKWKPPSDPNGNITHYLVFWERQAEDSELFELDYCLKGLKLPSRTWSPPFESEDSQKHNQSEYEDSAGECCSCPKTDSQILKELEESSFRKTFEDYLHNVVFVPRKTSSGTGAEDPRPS
Insulin receptor (Homo sapiens), sequence (P06213 763-1382 limits assumed): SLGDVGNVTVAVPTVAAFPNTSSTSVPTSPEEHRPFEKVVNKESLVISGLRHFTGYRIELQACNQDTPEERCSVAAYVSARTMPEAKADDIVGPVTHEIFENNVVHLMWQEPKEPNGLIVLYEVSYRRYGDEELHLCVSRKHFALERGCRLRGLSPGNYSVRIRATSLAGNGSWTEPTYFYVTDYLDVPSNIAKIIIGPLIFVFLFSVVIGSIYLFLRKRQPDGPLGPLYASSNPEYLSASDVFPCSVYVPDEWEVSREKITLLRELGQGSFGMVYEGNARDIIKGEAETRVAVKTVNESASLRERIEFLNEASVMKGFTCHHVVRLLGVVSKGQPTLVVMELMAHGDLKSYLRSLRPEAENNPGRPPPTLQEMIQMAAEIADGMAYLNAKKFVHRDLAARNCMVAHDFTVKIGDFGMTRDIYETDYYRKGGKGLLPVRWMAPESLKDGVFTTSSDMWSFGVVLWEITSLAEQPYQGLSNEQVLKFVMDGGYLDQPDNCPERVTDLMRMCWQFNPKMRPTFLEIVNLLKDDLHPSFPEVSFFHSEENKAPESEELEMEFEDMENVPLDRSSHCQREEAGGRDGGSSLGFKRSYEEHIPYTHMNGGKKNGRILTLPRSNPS

Tyrosine-protein kinase CSK (Homo sapiens), sequence (P41240 2-450 limits assumed): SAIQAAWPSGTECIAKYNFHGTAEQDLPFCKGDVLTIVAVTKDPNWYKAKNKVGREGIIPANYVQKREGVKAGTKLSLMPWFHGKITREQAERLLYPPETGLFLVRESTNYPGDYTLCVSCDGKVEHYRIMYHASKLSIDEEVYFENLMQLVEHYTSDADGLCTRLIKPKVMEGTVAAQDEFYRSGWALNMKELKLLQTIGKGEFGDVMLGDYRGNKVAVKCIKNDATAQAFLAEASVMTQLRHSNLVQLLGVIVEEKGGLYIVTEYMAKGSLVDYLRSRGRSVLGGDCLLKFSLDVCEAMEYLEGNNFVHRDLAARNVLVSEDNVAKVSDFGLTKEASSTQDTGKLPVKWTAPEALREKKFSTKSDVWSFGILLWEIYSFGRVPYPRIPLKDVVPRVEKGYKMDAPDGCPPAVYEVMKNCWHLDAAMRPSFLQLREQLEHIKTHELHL

Oc1ccc(C2Oc3cc(O)cc(O)c3CC2O)cc1 (stereo not given)
inhibition [1]: > 50%

O=C(OCc1cc(=O)oc2cc(O)c(O)cc12)c1cc2ccccc2cc1O
inhibition [1]: > 50%

O=[N+]([O-])c1ccc2ncnc(Nc3ccc(O)cc3)c2c1
IC50 [2]: 8.66 µM

COc1cc2c(-c3ccc(O)cc3)nc3[nH]nc(C)c3c2cc1OC
IC50 [2]: ≤ 0.099 µM

Oc1c2ccccc2c2c3c(cccc13)N=N2
inhibition [1]: > 50%

Cc1cc(-c2ccc(NCCN)cc2)c(/C=C2\C(=O)Nc3ccccc32)[nH]1
IC50 [2]: 0.149 µM

Cc1[nH]c(/C=C2\C(=O)Nc3ccc(F)cc32)c(C)c1C(=O)O
IC50 [2]: 0.91 µM

CCc1nc(/C=C2\C(=O)Nc3ccccc32)c[nH]1
inhibition [1]: > 50%

Cc1cc(-c2cccc(N)c2)c(/C=C2\C(=O)Nc3ccc(N)cc32)[nH]1
IC50 [2]: 0.0508 µM

Oc1ccc(Nc2nc(-c3ccccc3O)nc3ccccc23)cc1
IC50 [2]: 4.24 µM

Oc1ccccc1-c1nc(Nc2ccc(Cl)cc2)c2ccccc2n1
IC50 [2]: 6.46 µM

Oc1ccc(Nc2ncnc3ccc(Br)cc23)cc1
IC50 [2]: 2.85 µM
inhibition [1]: > 50%

O=C1Nc2ccccc2/C1=C/c1c[nH]nc1-c1cccs1
inhibition [1]: > 50%

Cc1cc(-c2cccc(N)c2)c(/C=C2\C(=O)Nc3ccccc32)[nH]1
inhibition [3]: 69.8%
inhibition [4]: 97.6%
inhibition [5]: 100%
inhibition [6]: 14%
inhibition [7]: 34.2%
IC50 [2]: 0.0618 µM
inhibition [8]: 91.2%
inhibition [9]: 98.7%
inhibition [10]: 99.4%
inhibition [11]: -6.5%
inhibition [12]: 5.1%
inhibition [13]: 58.5%
inhibition [14]: 56.6%
inhibition [15]: 98.1%
inhibition [16]: 12.7%
inhibition [17]: 9%
inhibition [18]: 62.7%
inhibition [19]: 81.7%
inhibition [20]: 86.5%
inhibition [21]: -2.3%
inhibition [22]: 93.8%
inhibition [23]: 5.1%
inhibition [24]: 4.9%
inhibition [25]: 39%
inhibition [26]: 97.2%

CC(=O)COc1ccc2c(c1)O/C(=C\c1ccc([N+](=O)[O-])cc1)C2=O
inhibition [1]: > 50%

CC1CN(Cc2c(-c3cccs3)[nH]c3ncccc23)CC(C)O1 (stereo not given)
IC50 [2]: 9.29 µM

CCOC(=O)c1ccc(Nc2nc(Nc3ccc(Cl)cc3)c3nccnc3n2)cc1
IC50 [2]: 3.47 µM

Cc1cc(-c2ccc(N)cc2)c(/C=C2\C(=O)Nc3ccccc32)[nH]1
IC50 [2]: 0.368 µM

O=C1c2c(cc(O)c(O)c2O)CCCC1O (stereo not given)
inhibition [1]: > 50%

COc1cc(-c2nc3cc(C)ccn3c2/N=C/c2cc(Cl)ccc2O)ccc1O
IC50 [2]: 2.4 µM

COc1cc2ncnc(Nc3ccc(O)cc3)c2cc1OC [WHI-P131]
IC50 [2]: 2.4 µM

NC(Cc1cc(O)c(O)cc1O)C(O)O (stereo not given)
inhibition [1]: > 50%

Oc1ccc(-n2cccc2)cc1C(O)O
inhibition [1]: > 50%

Cc1cc(-c2cccc(NCCN)c2)c(/C=C2\C(=O)Nc3ccccc32)[nH]1
IC50 [2]: 0.0891 µM

CCc1nc(C)c(/C=C2\C(=O)Nc3ccccc32)[nH]1
IC50 [2]: 1.38 µM

Oc1cc(C(O)O)c2cc(Oc3ccc4nc(O)cc(C(O)O)c4c3)ccc2n1
inhibition [1]: > 50%

Cn1cc(/C=C2\C(=O)Nc3ccccc32)c2ccccc21
inhibition [1]: > 50%

Cc1ccc(NC2=NC(=O)/C(=C3\C(=O)Nc4ccccc43)S2)cc1
IC50 [2]: 3.75 µM

COc1cc(N2CCCC2)ccc1/C=C1\C(=O)NC(=O)N(c2cccnc2)C1=O
inhibition [1]: > 50%

O=C1Nc2ccccc2/C1=C/c1c[nH]nc1-c1ccccc1
IC50 [2]: 1.73 µM

CN(C)S(=O)(=O)c1ccc2c(c1)/C(=C/c1cc3c([nH]1)CCCC3)C(=O)N2
IC50 [2]: 0.85 µM

Cc1[nH]c(/C=C2\C(=O)Nc3ccccc32)c(C)c1-c1ccc(NCCN)cc1
IC50 [2]: 0.415 µM

Cc1cc(-c2ccc(N)cc2)c(/C=C2\C(=O)Nc3ccc(N)cc32)[nH]1
IC50 [2]: 0.0683 µM

COc1c(OCCN2CCCCC2)cc(F)c2c(-c3ccc(O)c(Cl)c3)nc3[nH]nc(C)c3c12
IC50 [2]: ≤ 0.099 µM

Cc1[nH]c(/C=C2\C(=O)Nc3ccccc32)c(C)c1-c1cccc(NCCN)c1
IC50 [2]: 0.604 µM
